Here are results for twelve compounds from ChEMBL document CHEMBL1144717, “1-(2-Carboxyindol-5-yloxy)propan-2-ones as inhibitors of human cytosolic phospholipase A2alpha: synthesis, biological activity, metabolic stability, and solubility” (Bioorg Med Chem, 2008).

The structures appear in SMILES notation. In brackets after ≈: the same amount, converted by molar mass. Activity calls are given as the source filed them. The calls are words filed in the database; no cut-off is given here. Where only a bound is given, the exact number is not on record here.

Series [1] concerns the target T1, Cytosolic phospholipase A2 (Homo sapiens) (UniProt P47712).
T1 sequence (whole entry): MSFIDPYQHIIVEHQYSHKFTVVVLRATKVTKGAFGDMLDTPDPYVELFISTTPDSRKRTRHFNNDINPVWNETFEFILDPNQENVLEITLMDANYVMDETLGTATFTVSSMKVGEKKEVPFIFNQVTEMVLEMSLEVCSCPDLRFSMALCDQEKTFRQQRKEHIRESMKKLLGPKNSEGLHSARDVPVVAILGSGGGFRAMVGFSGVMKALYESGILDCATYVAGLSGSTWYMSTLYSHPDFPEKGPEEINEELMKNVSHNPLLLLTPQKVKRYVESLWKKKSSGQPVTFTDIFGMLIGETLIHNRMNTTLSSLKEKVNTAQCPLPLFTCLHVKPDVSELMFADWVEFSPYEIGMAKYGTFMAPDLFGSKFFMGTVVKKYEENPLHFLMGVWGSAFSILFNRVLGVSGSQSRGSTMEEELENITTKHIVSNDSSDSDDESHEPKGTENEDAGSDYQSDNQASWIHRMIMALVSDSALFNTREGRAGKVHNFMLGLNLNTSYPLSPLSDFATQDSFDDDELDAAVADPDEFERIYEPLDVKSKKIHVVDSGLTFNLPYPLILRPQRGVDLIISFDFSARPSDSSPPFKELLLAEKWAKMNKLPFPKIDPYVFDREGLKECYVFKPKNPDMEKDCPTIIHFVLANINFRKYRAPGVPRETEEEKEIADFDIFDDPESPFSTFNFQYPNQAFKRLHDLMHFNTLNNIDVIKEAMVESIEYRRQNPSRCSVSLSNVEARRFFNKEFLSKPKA
Description: Inhibition of cPLA2-alpha in TPA-stimulated intact human platelets assessed as liberation of arachidonic acid at 10 um after 60 mins. Put shortly:
(§1)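 Human platelets from buffy coat, washed in PBS/EDTA and resuspended in PBS (0.1 M, pH 7.4) at about 10⁸ cells/mL. Preincubated 5 min at 37 °C with ETYA (final 10 µM) and compound in DMSO, then CaCl₂ added for a further 5 min. Stimulated with TPA (final 2 µM) for 60 min at 37 °C. Released arachidonic acid quantified by SPE then RP-HPLC, UV 200 nm, against an internal standard.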

For series [2], the target named is T1, Cytosolic phospholipase A2 (Homo sapiens). Nature of the series: Inhibition of human platelet cPLA2-alpha activity at 10 uM. The method, boiled down:
(§2)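 cPLA₂α isolated from human platelets. Incubated 60 min. Arachidonic acid released, with and without compound, measured by RP-HPLC with UV 200 nm after SPE cleanup, using an internal standard. Values are means of at least two independent determinations.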

The target of series [3] is T2, Cytosolic phospholipase A2 (Homo sapiens, UniProt P47712).
T2 sequence (P47712 whole entry): T1 sequence (whole entry)
Nature of the series: Inhibition of human platelet cPLA2-alpha activity. The method, boiled down: as §2

A short description of series [4]: Metabolic stability in rat liver microsomes at 20 uM after 30 mins in presence of NADPH by reverse phased HPLC relative to control. Format: ADME, Microsome. The conditions noted are these: read-out: Stability. Put shortly: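 Rat liver microsomes at 5.7 mg protein/mL in PBS (0.1 M, pH 7.4); compound final 20 µM from DMSO. Preincubated 5 min at 37 °C, then started with NADPH (12 mM) and MgCl₂ (5 mM) solution. Stopped after 30 min with acetonitrile. Parent ketone peak measured by RP-HPLC at 240 nm and compared with an NADPH-free incubation. Mean of at least two independent determinations.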

A short description of series [5]: Solubility in sodium phosphate buffer at pH 7.4. Format: physicochemical. Put shortly: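 Supernatant diluted with acetonitrile and phosphoric acid, then quantified by RP-HPLC at 240 nm against a calibration curve. Mean ± SD, n = 3 (n = 2 for values <1 µg/mL).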
Series [6] concerns the target T2, Cytosolic phospholipase A2. Description: Inhibition of cPLA2-alpha in TPA-stimulated intact human platelets assessed as liberation of arachidonic acid after 60 mins. The method, boiled down:
as §1

Usually IC50 stands for the concentration that gives 50% inhibition. Broadly, the solubility is the dissolved amount per volume that the medium holds. High values mean much dissolved substance, low ones little dissolved substance. The inhibition is how much of the control response was suppressed. A high value points to a strong effect.

With `CCCCCCCCc1ccc(OCC(O)COc2ccc3c(c2)cc(C(=O)O)n3CC(=O)O)cc1` (stereo not given), the result in series [1] and in series [2] was inactive.

Consider `CCCCCCCCc1ccc(OCC(=O)COc2ccc3c(c2)cc(C(=O)O)n3Cc2ccc(C(=O)O)cc2)cc1`, for which the IC50 in series [3] is 1500 nM. Also, the remaining at 0.5 h, 20 µM in series [4] turned out to be 15%. Moreover, the concentration in solution in series [5] (solubility) came to 13 µg/mL (≈ 22.7 µM).

Consider `CCCCCCCCc1ccc(OCC(=O)COc2ccc3c(c2)cc(C(=O)O)n3CCC)cc1`, for which, in series [3], the IC50 was determined as 2100 nM. Further, the remaining at 0.5 h, 20 µM in series [4] was under 5%. In series [5], this compound registered a solubility of under 1 µg/mL.

For `CCCCCCCCc1ccc(OCC(=O)COc2ccc3c(c2)cc(C(=O)O)n3CCCCCC(=O)O)cc1`, the IC50 in series [3] was found to be 600 nM; in series [6], 500 nM. For the same compound, in series [4], the remaining at 0.5 h, 20 µM was under 5%. Moreover, the solubility in series [5] was determined as 17 µg/mL (≈ 30.8 µM).

As for `CCCCCCCCc1ccc(OCC(=O)COc2ccc3[nH]c(C(=O)O)cc3c2)cc1`, half-maximal inhibition in series [3] (IC50) required 3300 nM. Further, the remaining at 0.5 h, 20 µM in series [4] was under 5%. In series [5], the concentration in solution (solubility) was 8.4 µg/mL (≈ 19.2 µM).

With `CCCCCCCCc1ccc(OCC(=O)COc2ccc3c(c2)cc(C(=O)O)n3CCCC(=O)O)cc1`, the values for the IC50 in series [3] and in series [6] were 400 nM and 300 nM, respectively. Further, the remaining at 0.5 h, 20 µM in series [4] is under 5%. For the same compound, the solubility in series [5] is 30 µg/mL (≈ 57.3 µM).

Consider `CCCCCCCCc1ccc(OCC(O)COc2ccc3c(c2)cc(C(=O)O)n3C)cc1` (stereo not given), for which the outcome in series [1] and in series [2] was inactive.

In series [3], `CCCCCCCCc1ccc(OCC(=O)COc2ccc3c(c2)cc(C(=O)O)n3CCCCCC)cc1` yielded an IC50 of over 10000 nM. This compound showed an inhibition in series [2] of 42%. In addition, the remaining at 0.5 h, 20 µM in series [4] is under 5%. Further, the solubility in series [5] is under 1 µg/mL.

As for `CCCCCCCCc1ccc(OCC(=O)COc2ccc3c(c2)cc(C(=O)O)n3C)cc1`, the IC50 in series [3] was found to be 1200 nM; in series [6] it was 600 nM. For the same compound, in series [4], the remaining at 0.5 h, 20 µM was under 5%. The compound also had a solubility in series [5] of under 1 µg/mL.

As for `CCCCCCCCc1ccc(OCC(=O)COc2ccc3c(c2)cc(C(=O)O)n3CC(=O)O)cc1`, the IC50 in series [3] amounted to 300 nM; in series [6] it was 1300 nM. In addition, the remaining at 0.5 h, 20 µM in series [4] amounted to 18%. Besides, in series [5], the concentration in solution (solubility) came to 8.1 µg/mL (≈ 16.3 µM).

Compound `CCCCCCCCc1ccc(OCC(=O)COc2ccc3c(c2)cc(C(=O)O)n3CCN(C)C)cc1` came in with an IC50 in series [3] of over 10000 nM. The same compound showed an inhibition in series [2] of 32%. The remaining at 0.5 h, 20 µM in series [4] stood at 9%. The same compound displayed a solubility in series [5] of 46 µg/mL (≈ 90.4 µM).

As to `CCCCCCCCc1ccc(OCC(=O)COc2ccc3c(c2)cc(C(=O)O)n3Cc2ccccc2)cc1`, in series [3], the IC50 is 10000 nM. In series [4], the remaining at 0.5 h, 20 µM was under 5%. For the same compound, the solubility in series [5] was under 1 µg/mL.
